97 compounds from ChEMBL document CHEMBL4513216, “Probing the Open Global Health Chemical Diversity Library for Multistage-Active Starting Points for Next-Generation Antimalarials” (ACS Infect Dis, 2020) can be followed below.

This data set is described as follows: Toxicity liver stage against HepG2, at 10uM. As to conditions: human, HepG2-A16-CD81EGFP cells; read-out: INHIBITION
In kind it is cell-based. Also noted: test concentration 10 uM, cell line HepG2-A16-CD81EGFP. The gist of the method:
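Uninfected HepG2-A16-CD81EGFP cells, 3 × 10^3 per well, 1536-well, plated on prespotted compound at 10 μM final, parasite-free screening media added to match infected plates; puromycin 10 μM positive, DMSO 0.5% negative; run in parallel with 48 h PbLuc assay at 37 °C, 5% CO2; viability by CellTiter-Glo luminescence, normalized to controls.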
With `Cc1nc(CN2CCCC(NCc3cnc(C(C)(C)C)s3)C2)no1` (configuration not stated), the cytotoxicity at 10 µM turned out to be 0.38%.

Turning to `Cc1cc(NC(=O)CCN(CC2CCOC2)C2CC2)no1` (configuration not stated), the cytotoxicity at 10 µM was -0.794%.

For `COc1ccc(C[C@H]2CN(C(=O)c3ccc(C)nc3)CC[C@@H]2OC)cc1`, the cytotoxicity at 10 µM came to 4.76%.

As to `NC(=O)c1cnn2c1NCC(CNCC1(c3ccccc3)CCC1)C2` (configuration not stated), the cytotoxicity at 10 µM was -7.73%.

With `CCn1ncc(CN2CCc3c(nc(-c4cccnc4)[nH]c3=O)C2)c1C`, the cytotoxicity at 10 µM was determined as 1.34%.

Consider `O=C(NCCN1CCOCC1)c1ccc(-c2ccccc2)[nH]c1=O`, for which the cytotoxicity at 10 µM turned out to be 1.58%.

Take `Cc1ccc(C)c2c(O)cc(CN[C@H]3CCCCNC3=O)nc12`: the cytotoxicity at 10 µM was 5.63%.

With `CC(=O)N1CCC(NS(=O)(=O)c2cccnc2)CC1`, the cytotoxicity at 10 µM is -2.73%.

For the compound `CC(C)n1cc(N2CC(C(=O)N3CCC(C(N)=O)CC3)CC2=O)cn1` (configuration not stated), the cytotoxicity at 10 µM is -4.51%.

As to `O=C(O)[C@H]1CN(Cc2ccccc2)C[C@@H]1C(=O)c1ccccc1`, the cytotoxicity at 10 µM was determined as 5.76%.

For the compound `CC1CCN(Cc2ccccc2CNC(=O)C2CNC(=O)N2)CC1` (configuration not stated), the cytotoxicity at 10 µM turned out to be 2.16%.

As for `c1cc(CN2CCOCC3(CCNCC3)C2)ccn1`, the cytotoxicity at 10 µM was -71%.

On to `CN(C)S(=O)(=O)c1ccc(F)c(NC(=O)COCC2CC2)c1`, for which the cytotoxicity at 10 µM was 3.71%.

For `O=C(O)c1ccc(S(=O)(=O)Nc2c(F)cccc2-n2cccn2)cc1`, the cytotoxicity at 10 µM is -8.8%.

In the case of `Cc1cc(OCC(=O)N2CCCC(c3noc(C(C)C)n3)C2)no1` (configuration not stated), the cytotoxicity at 10 µM is -4.56%.

As to `Fc1ccccc1C1(CNC2CCOC3(CCOCC3)C2)CCCC1` (configuration not stated), the cytotoxicity at 10 µM was -1.53%.

In the case of `CNC(=O)c1cccc(CC2COCCN(Cc3ccc(C)o3)C2)n1` (configuration not stated), the cytotoxicity at 10 µM was determined as 0.166%.

For `CCc1nnc2n1CCN(CCC(=O)Nc1sccc1C#N)C2`, the cytotoxicity at 10 µM is -23%.

Consider `Cc1cc(C2CCCN(CCCNS(C)(=O)=O)C2)n[nH]1` (configuration not stated), for which the cytotoxicity at 10 µM was -5.2%.

In the case of `Cc1ccc2c(c1)C1(CC(=O)Nc3[nH]ncc31)C(=O)N2C` (configuration not stated), the cytotoxicity at 10 µM is -1.6%.

`CC(C)(C)NC(=O)CNc1ncc(Br)cn1`: the cytotoxicity at 10 µM came out at 2.96%.

For `CC(=O)c1cccc(NC(=O)CN2CCCCC2C(=O)N2CCCC2)c1` (configuration not stated), the cytotoxicity at 10 µM was -8.82%.

On to `O=C(CCn1ccccc1=O)Nc1ccc(F)c(Cl)c1`, for which the cytotoxicity at 10 µM was 13.1%.

With `Cc1ccc2nc(CNCCCOc3ccccc3)cc(O)c2c1` [UCSF924], the cytotoxicity at 10 µM stood at 5.5%.

Take `O=C(NCCNS(=O)(=O)c1ccc2c(c1)CCC2)c1ccccc1`: the cytotoxicity at 10 µM was 9.36%.

With `O=C(O)c1nnn(Cc2ccc(F)cc2)c1-c1cccnc1`, the cytotoxicity at 10 µM was -6.21%.

Take `COCC(=O)N1CCC2(CCN(Cc3cccnc3)C2)CC1`: the cytotoxicity at 10 µM was -2.42%.

As to `CC(C)C(C)N(Cc1cnc2ccccc2n1)Cc1ccco1` (configuration not stated), the cytotoxicity at 10 µM is 14.7%.

On to `CCCc1n[nH]c(C2CN(C(=O)CCc3cscn3)CCO2)n1` (configuration not stated), for which the cytotoxicity at 10 µM is -1.63%.

Consider `Cc1cc(C)n(CCCC(=O)N2CC[C@H]3NCCC[C@]3(CO)C2)n1`, for which the cytotoxicity at 10 µM is -0.862%.

For the compound `CC(O)C(=O)N1CCN(c2ccccc2Cl)C(=O)C1` (configuration not stated), the cytotoxicity at 10 µM was -1.59%.

In the case of `Cc1nc(NC(=O)CCc2c(C)nc3cc(O)nn3c2C)sc1C`, the cytotoxicity at 10 µM is -13.5%.

For `COCCN1CCCn2cnc(CN(C)C(C)C)c2C1`, the cytotoxicity at 10 µM is 6.53%.

Regarding `COCC(NC(=O)c1ccc[nH]1)c1cccc(C(F)(F)F)c1` (configuration not stated), the cytotoxicity at 10 µM was -2.54%.

As for `NC(=O)CN1CC2(CCC1=O)CCN(C(=O)c1ccccc1F)CC2`, the cytotoxicity at 10 µM came out at 23.5%.

In the case of `COc1c(C2CCCN2CC(=O)Nc2cc(C)nn2C)c(C)nn1C` (configuration not stated), the cytotoxicity at 10 µM was 3.72%.

Take `CC(O)CN1CCC(CN(C)Cc2cccc(C#N)c2)CC1` (configuration not stated): the cytotoxicity at 10 µM was -1.3%.

For the compound `Cc1nc(CN2CCOCC3(CCN(c4ncccn4)C3)C2)cs1` (configuration not stated), the cytotoxicity at 10 µM is -22.8%.

Consider `CC(CC#N)N(C)Cc1ccccc1F` (configuration not stated), for which the cytotoxicity at 10 µM came out at 10.4%.

Take `Cn1c(C2CC2)nc2cc(NC(=O)C3CC=CC3)ccc21`: the cytotoxicity at 10 µM amounted to 2.8%.

Take `CC(NC(=O)c1cccnc1N(C)C)c1ccccc1Br` (configuration not stated): the cytotoxicity at 10 µM was 17.7%.

Take `O=C(Cc1csc(N2CCNC2=O)n1)NC(c1ccccc1)C1CC1` (configuration not stated): the cytotoxicity at 10 µM was -136%.

Consider `CC(O)CNCc1c(C(C)C)nn(C)c1N1CCOCC1` (configuration not stated), for which the cytotoxicity at 10 µM was -3.48%.

Regarding `CC(CCc1ccccc1F)C(=O)NS(=O)(=O)CC1CC1` (configuration not stated), the cytotoxicity at 10 µM was -5.36%.

For the compound `Cc1occc1C(=O)N1C[C@H]2CCCC(OCc3cccnc3)[C@H]2C1` (some centres not stated), the cytotoxicity at 10 µM stood at 2.72%.

In the case of `O=C(COc1ccc(F)cc1)N1CCCSCC1CN1CCOCC1` (configuration not stated), the cytotoxicity at 10 µM was -0.0603%.

On to `CN(C)CC1CSCCCN1C(=O)c1ccc(=O)[nH]c1` (configuration not stated), for which the cytotoxicity at 10 µM turned out to be 2.76%.

For `O=C(NCC1CCCO1)c1nc2c(s1)CCCN2CC1CC1` (configuration not stated), the cytotoxicity at 10 µM is -0.843%.

As for `Cc1cc(C2CCCN2CC(=O)N(CCC#N)c2ccccc2F)on1` (configuration not stated), the cytotoxicity at 10 µM is -1.5%.

As to `Cc1nc(C2CCCN2CCCNS(C)(=O)=O)no1` (configuration not stated), the cytotoxicity at 10 µM is -8.6%.

With `Cc1ccc(C(CNCC2CC2)N2CCOCC2)s1` (configuration not stated), the cytotoxicity at 10 µM was -13.7%.

On to `CCc1cn[nH]c1C1CCN(c2cc(C)c3cccc(OC)c3n2)CC1`, for which the cytotoxicity at 10 µM was determined as 19%.

With `Cc1ccc(NC2CCCN(CCCc3ccccc3)C2)nn1` (configuration not stated), the cytotoxicity at 10 µM was -2.81%.

Consider `CN1CCN(CC(C)(C)C)CC1CCO` (configuration not stated), for which the cytotoxicity at 10 µM stood at 1.88%.

With `Cc1ccoc1C(=O)N1C[C@H](OCc2cccnc2)[C@H]2OCCC[C@H]21`, the cytotoxicity at 10 µM is -5.28%.

On to `CCC(CN1CCCCC1)NC(=O)C1(c2cccc(F)c2)CC1` (configuration not stated), for which the cytotoxicity at 10 µM worked out at 0.689%.

Consider `O=C1CC[C@H]2[C@H](CCN2C(=O)C2CCCO2)N1CCN1CCCC1` (some centres not stated), for which the cytotoxicity at 10 µM is -4.66%.

On to `CNS(=O)(=O)CC(=O)NC(C)Cc1ccc(Br)cc1` (configuration not stated), for which the cytotoxicity at 10 µM was -10.9%.

In the case of `Cn1cc(CN2CCCCC2c2ccc(-c3cnn(C)c3)nc2)cn1` (configuration not stated), the cytotoxicity at 10 µM amounted to 9.25%.

Take `COc1ccnc(N2CCN(Cc3ncc(-c4ccccc4)o3)CC2)n1`: the cytotoxicity at 10 µM was -10.2%.

As for `OC(CNCc1ccccc1C(F)(F)F)c1ccccc1` (configuration not stated), the cytotoxicity at 10 µM was -4.63%.

For the compound `CC(C)CCn1c(=O)[nH]c2cn(-c3ccc(F)cc3)c(=O)n21`, the cytotoxicity at 10 µM worked out at 2.97%.

With `N[C@@H](Cc1c[nH]cn1)C(=O)N1CCC(Oc2ccc(Cl)cc2)CC1`, the cytotoxicity at 10 µM was -2.13%.

Consider `CCSc1ccc(C(=O)N2CCC3(CCC(=O)N(C)C3)CC2)s1`, for which the cytotoxicity at 10 µM was -11.2%.

As to `COc1ccc2c(=O)n(CC3CCCN(C)C3)ccc2c1OC` (configuration not stated), the cytotoxicity at 10 µM is -0.391%.

Consider `O=C(COCC(F)(F)F)Nc1nncs1`, for which the cytotoxicity at 10 µM is 5.79%.

As for `CC(C)CC1CC(=O)Nc2c1cnn2Cc1ccco1` (configuration not stated), the cytotoxicity at 10 µM was -2.75%.

Regarding `O=C(Cc1ccccn1)N1CCC2(CC1)CC(Oc1ccccn1)CO2` (configuration not stated), the cytotoxicity at 10 µM was -0.0273%.

Take `CCOC(C(=O)N1CCn2c(C)nnc2C1)c1ccccc1` (configuration not stated): the cytotoxicity at 10 µM was 4.93%.

For `CCOCC1CN(Cc2ccoc2)Cc2nn(CC3CC3)cc21` (configuration not stated), the cytotoxicity at 10 µM was -11.9%.

In the case of `CC(C)c1nc(C(=O)N2C[C@@H]3CC[C@H]2CN(C2CCOCC2)C3)cs1`, the cytotoxicity at 10 µM came to 5.31%.

On to `CC(C)=CCN1CCC(c2nccn2Cc2cscn2)CC1`, for which the cytotoxicity at 10 µM was -13%.

For `CC(C)NC(=O)CSc1nc2c(cnn2CCO)c(=O)[nH]1`, the cytotoxicity at 10 µM was -8.72%.

For the compound `CC1CCC(O)(CN2CCN(CCNC(=O)C3CCC3)CC2)CC1` (configuration not stated), the cytotoxicity at 10 µM is -0.118%.

With `CN(Cc1c(F)cccc1Cl)C(=O)c1cnn(CCN2CCOCC2)c1`, the cytotoxicity at 10 µM is -4.2%.

Consider `O=c1[nH]c(CN(Cc2ccco2)C2CCCC2)nc2ccccc12`, for which the cytotoxicity at 10 µM amounted to 11.6%.

As to `COc1nccc(N2CC[C@@H](N3CCC(O)CC3)[C@H](O)C2)c1C#N`, the cytotoxicity at 10 µM is -152%.

For `Cc1cccc(N2CC(c3nnc(N)s3)CC2=O)c1` (configuration not stated), the cytotoxicity at 10 µM stood at 3.79%.

In the case of `O=C(C1CCOCC1)N1CCC2(CCC(C(=O)N3CCCC3)O2)CC1` (configuration not stated), the cytotoxicity at 10 µM amounted to 6.41%.

For the compound `O=C(C1CCCO1)N1CCCn2c(nnc2Cn2cccc2)C1` (configuration not stated), the cytotoxicity at 10 µM came to 16.4%.

Turning to `Cc1cncc(C(=O)N2CCO[C@H]3[C@H](Oc4ccccn4)CC[C@@H]32)c1`, the cytotoxicity at 10 µM was -115%.

With `CCOCc1cncc2c1CCN(C(=O)c1cccc(C#N)c1)C2`, the cytotoxicity at 10 µM came out at 3.55%.

As to `CCN(CC)S(=O)(=O)c1ccc(C(F)(F)F)cc1C#N`, the cytotoxicity at 10 µM was -13.4%.

Turning to `CCS(=O)(=O)N(C)C1CCN(C(=O)c2cc(C)cc(C)c2)CC1`, the cytotoxicity at 10 µM is 11.5%.

For `CCCc1noc(CCCC(=O)N2CCCC2c2cnn(C)c2)n1` (configuration not stated), the cytotoxicity at 10 µM stood at 6.32%.

With `c1cnc(Nc2cncc(C3CCCN(c4ncccn4)C3)n2)nc1` (configuration not stated), the cytotoxicity at 10 µM was -2.44%.

On to `Cn1cccc1C(=O)N1CC[C@H]2[C@@H]1CCC(=O)N2c1ccccc1`, for which the cytotoxicity at 10 µM was -6.53%.

`CCCNS(=O)(=O)Cc1ccc(Br)cc1`: the cytotoxicity at 10 µM was -4.81%.

For `N#Cc1cc(F)ccc1Cn1cnc(C2CCC2)cc1=O`, the cytotoxicity at 10 µM is -5.32%.

In the case of `CC(C)Nc1ccc2nc(C3CCN(C(C)C)CC3)nn2c1`, the cytotoxicity at 10 µM is -20.4%.

For the compound `c1ccc(Cc2noc(CCNC3CCOC4(CCOCC4)C3)n2)cc1` (configuration not stated), the cytotoxicity at 10 µM was -0.872%.

In the case of `COCCC1(CNC(=O)Nc2ccc(-n3ccnn3)cc2)CCC1`, the cytotoxicity at 10 µM was -0.677%.

For the compound `CC(=O)N[C@@H]1CN(Cc2ccccc2-n2nc(C)cc2C)C[C@H]1C(C)C`, the cytotoxicity at 10 µM came out at 4.01%.

On to `COc1cccc(CC(=O)N2CC[C@@H]3CN(C)S(=O)(=O)[C@@H]3CC2)c1`, for which the cytotoxicity at 10 µM is -2.36%.

On to `Cc1ccc(C(=O)NCCSCc2cccs2)cn1`, for which the cytotoxicity at 10 µM was -3.95%.

As for `CCC(=O)NCCc1cc(N2CCN(C(C)=O)CC2)nc(C2CC2)n1`, the cytotoxicity at 10 µM is -0.439%.

Take `Cc1nn(C)c(C)c1OCC(=O)NCC(O)c1ccsc1` (configuration not stated): the cytotoxicity at 10 µM was determined as 2.27%.
